From PubChem BioAssay
Only some compounds are listed: those with a hit (about 2.7% of all), similar ones and a draw of the others.
PfM18AAP inh = PfM18AAP enzyme inhibition; recombinant PfM18AAP, H-Glu-NHMec fluorogenic cleavage; inhibition, % at 7.35 µM; actives 1.2% (n = 290,000); AID 1822;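 active means inhibition above the campaign mean inhibition over all tested compounds plus 3 SD, cut at about 28% in these data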
Fh CTSL1 inh = blocks F. hepatica cathepsin L1 in PFM18AAP counter-screen. inhibition, % at 5.96 µM. recombinant F. hepatica cathepsin L1, Z-Leu-Arg-MCA fluorescence. actives 0.49% (n = 300,000);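 active means inhibition above the mean of all tested compounds plus 3 SD, set per screening campaign, cut at about 17% in these data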
IMP-1 inhibitor = blocks Pseudomonas aeruginosa IMP-1 metallo-beta-lactamase; purified IMP-1, nitrocefin hydrolysis, epi-absorbance fluorescence; inhibition, % at 5.6 µM; AID 1556; actives 0.45% (n = 290,000);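 active means inhibition above the mean plus 3 SD of all compounds in the same screening run, cut at about 4.5% in these data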
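Assay system: purified IMP-1; Quantity: IMP-1 0.2 nM before substrate addition; Medium: HEPES buffer pH 7.1 with ZnSO4 and Brij 35; Incubation: 15 min enzyme–compound preincubation, then 25 min nitrocefin reaction, 25 °C; Signal: fluorescence quenching readout, ex 480/em 530 nm; Controls: DMSO with and without IMP-1; Repeats: singlicate testing.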
VIM-2 inh = blocks Pseudomonas aeruginosa VIM-2 metallo-beta-lactamase; purified VIM-2, nitrocefin hydrolysis, epi-absorbance fluorescence; inhibition, % at 5.6 µM; actives 0.89% (n = 290,000);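 active means inhibition above the mean of all tested compounds plus 3 SD, cutoff set per screening run, cut at about 7.5% in these data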;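 further: red hydrolysis product quenches plate fluorescence so inhibitors raise well fluorescence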
Of the large screens only hits and unclear results are named; the others gave an inactive call.

CC(=O)OCCNc1cc(N2CCN(C)CC2)c2noc3c2c1C(=O)c1ccccc1-3	VIM-2 inh 8.2 (no result: Fh CTSL1 inh)
NC(=O)C1CCN(C2=C(Cl)C(=O)c3ccccc3C2=O)CC1	Fh CTSL1 inh 24
CN1C(=S)NC(C)(C)CC1(C)c1ccc(O)cc1O (configuration not stated)	VIM-2 inh 8.3
O=C(O)Cc1sc(NC2CCCCC2)nc1-c1ccc(Cl)cc1	IMP-1 inhibitor 5.3
COc1ccccc1NC1=C(NC(C)=O)C(=O)c2ccccc2C1=O	none (no result: Fh CTSL1 inh)
COc1cc(OC)c(S(=O)(=O)Nc2ccc(C)cn2)cc1NC(C)=O	none
CCCCc1n[nH]c(=S)n1Cc1ccccc1	none
CCc1cccc(C)c1NC(=O)c1ccccc1	none
CSc1cccc(NC(=S)N2CCC(N(C)C(C)C)CC2)c1	none
C[C@H](NC(=O)N1CCn2c1nc1ccccc12)C(=O)NCCc1ccccc1	none
Cc1c(Cc2ccccc2)c(=O)oc2c(CN(C)C)c(O)c(Cl)cc12	IMP-1 inhibitor 4.7
Oc1c(/C=C/C=C/C=Nc2ccccc2)sc(=S)n1Cc1ccccc1	none
Cc1ccc(N2CCCn3c2cc(C)c(C#N)c3=O)cc1Cl	VIM-2 inh 7.8
CN(C)[C@@H]1C(=O)C(C(=O)NCN2CCCC2)=C(O)[C@@]2(O)C(=O)C3=C(O)c4c(O)cccc4[C@@](C)(O)C3CC12 (some centres not stated)	PfM18AAP inh 28, IMP-1 inhibitor 5.7 (no result: Fh CTSL1 inh)
Cc1ccc(NC(=O)CN(C)C(=O)C(C)OC(=O)CNC(=O)c2ccc(Cl)c([N+](=O)[O-])c2)cc1 (configuration not stated)	Fh CTSL1 inh 28.4 (no result: PfM18AAP inh, IMP-1 inhibitor, VIM-2 inh)
CN(C)C=NC(=O)c1cc(C(=O)c2ccc(Cl)cc2)c[nH]1	Fh CTSL1 inh 17.6
O=C1C(NS(=O)(=O)c2ccc(Cl)cc2)=C(N2CCCCC2)C(=O)c2ccccc21	VIM-2 inh 9.3
CC1(C)OC(=O)C(=Cc2ccc(-c3ccc(S(N)(=O)=O)cc3)o2)C(=O)O1	IMP-1 inhibitor 34
O=C(CCS(=O)(=O)c1ccc(Br)cc1)NCc1ccc(F)cc1	IMP-1 inhibitor 28
O=C(Cc1coc2ccc3ccccc3c12)Nc1nnc(C2CC2)s1	none
CC(=O)c1c2c3c(c(Br)ccc3n(C)c1=O)C(=O)c1ccccc1-2	IMP-1 inhibitor 6.7, VIM-2 inh 31
COc1cccc(N(CC(=O)NC2CCCC2)C(=O)CCC(=O)Nc2cc(C)on2)c1	none
O=C(CSc1nnc(NC(=O)c2ccccc2)s1)NCC1CCCO1 (configuration not stated)	VIM-2 inh 10.6
Cc1cc(Cl)c2oc(C(=O)N(C)CCc3cnn(C)c3)c(C)c2c1	none
Cc1cc(C)cc(Nc2cc(C)nc3nc(C)nn23)c1	VIM-2 inh 22
O=C(CN1CCN(c2ccc(O)cc2)CC1)Nc1cc([N+](=O)[O-])ccc1Cl	PfM18AAP inh 33.2
COc1cc2[nH]c(=S)nc(NCc3cccnc3)c2cc1OC	PfM18AAP inh 30
O=C(COC(=O)c1c(F)cccc1F)c1ccc[nH]1	none
COc1ccc(-c2cc(=O)oc3cc(OCC(=O)N4C[C@H]5C[C@@H](C4)c4cccc(=O)n4C5)ccc23)cc1	none
COc1ccccc1N(C)S(=O)(=O)c1ccc(C(=O)OCC(=O)NCCC2=CCCCC2)cc1	none
COCCn1c(-c2cccs2)csc1=Nc1cccnc1	Fh CTSL1 inh 19
COc1ccc2nc3cc(Cl)ccc3c(C#N)c2c1	Fh CTSL1 inh 19.4
Cc1ccc(C)n1-c1ccc(C(=O)NN)s1	Fh CTSL1 inh 21
Cc1oc2c(c1C(=O)NCc1cccnc1)C(=O)c1ccccc1C2=O	Fh CTSL1 inh 31.0, VIM-2 inh 9.2
COc1ccc(-c2sc(C(=O)c3ccc(Cl)cc3Cl)cc2CC(=O)O)cc1	VIM-2 inh 11
Cc1n[nH]c(=S)n1Cc1ccccc1	VIM-2 inh 11.3
O=C(COc1ccc2c3c(c(=O)oc2c1)CCC3)NCCCN1CCCC1=O	VIM-2 inh 11
CCN(CC)CCN(C(=O)c1ccc(CN2CCCCC2)o1)C(C(=O)NC1CCCCC1)c1ccc(F)cc1 (configuration not stated)	none
CCOC(=O)c1sc2nc[nH]c(=O)c2c1C	IMP-1 inhibitor 5.2
CCC1=Nc2ccccc2-c2nnc(SC)nc2O1	VIM-2 inh 10
COCCn1c(C)cc(C(=O)CSc2nncn2-c2ccccc2)c1C	IMP-1 inhibitor 5.0
Cc1ccccc1/C=C/C1=NCCN1	none (no result: PfM18AAP inh, IMP-1 inhibitor, VIM-2 inh)
Nn1c(C2CCC2)nc2ccccc2c1=O	none
COc1ccc(/C=N/Nc2nc(-c3cccnc3)nc3ccccc23)cc1OC	none
Oc1ccccc1C(=S)N1CCN(C(=S)c2ccccc2O)CC1	PfM18AAP inh 29
COCCNc1nc(SC)nc2sc3c(c12)CCN(C)C3	VIM-2 inh 9.8
O=C1/C(=C\c2ccco2)SC(=S)N1C1CCS(=O)(=O)C1 (configuration not stated)	PfM18AAP inh 29, IMP-1 inhibitor 7.3
N#Cc1c(Cl)cccc1-n1ccnc1	none
COc1ccc(C2C(C#N)=C(N)N(c3sc4c(c3C#N)CCCC4)C3=C2C(=O)CC(C)(C)C3)cc1 (configuration not stated)	IMP-1 inhibitor 4.7
CCc1ccc(NC(=S)Nc2ccc3[nH]c(=O)[nH]c3c2)cc1	none
Cc1csc2nc3ccccc3c(=O)n12	VIM-2 inh 7.8
CCOn1c(=O)c(C)[n+]([O-])c2ccccc21	none
CSc1nc2ccsc2c(=O)n1-c1ccccc1	Fh CTSL1 inh 18
Cc1cc2occ(CC(=O)Nc3nnc(C4CC4)s3)c2cc1C	IMP-1 inhibitor 19.9
O=C(O)c1c2c(nc3ccc(S(=O)(=O)N4CCC(C(=O)NCc5ccc(Cl)cc5)CC4)cc13)CCCC2	Fh CTSL1 inh 20
O=C(NCCS(=O)(=O)N1CCC2(CC1)OCCO2)c1ccc(F)cc1	none (no result: PfM18AAP inh, IMP-1 inhibitor, VIM-2 inh)
COc1ccc(Cl)cc1NC(=O)CN1CCC(n2nnc3ccccc32)CC1	none
CN(CC1CCCO1)S(=O)(=O)c1ccc(C(=O)Nc2ccc(S(N)(=O)=O)cc2)cc1 (configuration not stated)	IMP-1 inhibitor 4.8
O=c1cc(NCc2ccccc2)[nH]c(=O)[nH]1	none (no result: PfM18AAP inh, IMP-1 inhibitor, VIM-2 inh)
O=C(C1CC1)N1CCC(Oc2cccc(C(=O)N3CCCCC3CCO)c2)CC1 (configuration not stated)	none
COc1ccc(C[C@@H]2CN3C(=NC[C@@H]3C)N2C[C@H](C)NC(=O)c2ccc(C)c(Br)c2)cc1	none
Nc1nc(SCC(=O)Nc2ncc(C(F)(F)F)cc2Cl)n[nH]1	PfM18AAP inh 28.3
O=C(Nc1ccnn1C1CCN(C(=O)CCc2ccc(F)cc2)CC1)C1CCOC1 (configuration not stated)	none
COc1ccc(Nc2c3c(nc4ccc(C)cc24)CCC3)cc1	VIM-2 inh 9.1
C[n+]1ccccc1/C=C/c1cc(Br)ccc1O	IMP-1 inhibitor 16
O=C(Nc1ccccc1F)Nc1ccccc1F	none
CCN(CCO)c1ncnc2c1sc1nc(C(C)C)c3c(c12)CC(C)(C)OC3	none
